# Data from publication PMC5061631 (Cell metabolism, 2016).
# What was measured:
# [1] = system: site IQ of mitochondrial respiratory complex I; format: biochemical, rat; conditions: for IC50: read-out: IC50 against superoxide-H2O2 production from site IQ, isolated rat skeletal muscle mitochondria
# In short: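 Freshly isolated rat skeletal muscle mitochondria, in the high-throughput screen run in 1,536-well format with library compounds at 10 µM. H2O2 was detected by Amplex UltraRed, which horseradish peroxidase oxidises to fluorescent resorufin. Data were normalised to the plate median signal, and rotenone was included on every plate as the positive site IQ inhibitor.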
# intestinal stem cells = assay: In vivo stem cell proliferation assays in Drosophila intestine; set-up: species or system Drosophila melanogaster; conditions: dietary, 800 nM; 50 µM tunicamycin
# In short: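 Tunicamycin model: w;esgGal4,UAS-GFP virgins were crossed to Oregon Red males. Six-day-old offspring were starved 4 hr, fed 24 hr on 5% sucrose with 0.8% DMSO plus test compound, starved 1 hr, then given the same food with 50 µM tunicamycin for 24 hr. Adult female intestines were fixed and immunostained for phospho-histone H3, and positive cells were counted manually.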
# H9c2 rat cardiomyoblasts = assay: ER stress protection assay: caspase 3/7 activation by tunicamycin; format: cell-based; conditions: H9c2 cells, 0.5 µg/ml tunicamycin, 24 hr
# In short: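 H9c2 cardiomyoblasts were seeded at 8,000 cells/well and grown 24 hr in DMEM with 10% FBS. Test compound or 1% DMSO vehicle was added, then 0.5 µg/ml tunicamycin 15 min later. After a further 24 hr, caspase 3/7 activity was read by luminescence. Background from cells without tunicamycin was subtracted, and values were normalised to vehicle-treated tunicamycin-exposed cells.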
# perfused mouse heart = assay: Langendorff-perfused heart model of ischemia-reperfusion injury; conditions: 1.6 µM for 5 min at reperfusion
# In short: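 Mouse hearts were excised under tribromoethanol anaesthesia and perfused retrogradely at 4 ml/min in modified Krebs-Henseleit buffer with glucose, palmitate/BSA, lactate and pyruvate. After 20 min equilibration, hearts had 25 min global no-flow ischaemia and 60 min reperfusion. Test compound (1.6 µM) or 0.05% DMSO was infused for 5 min at reperfusion onset. Rate × developed pressure was normalised to pre-ischaemic baseline, infarct area was measured by TTC in 4–6 slices, and n = 6 per group.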
# site IQ = conditions: ref Orr et al., 2013; cited from earlier work
Compound,IC50 [1] [nM],suppression of tunicamycin-induced increase in mitotic marker phospho-histone H3 (intestinal stem cells),caspase 3/7 activation by tunicamycin (H9c2 rat cardiomyoblasts),post-ischemic recovery of cardiac function (rate × pressure product) (perfused mouse heart; 25 min ischemia),infarct size (perfused mouse heart; TTC staining),concentrations with off-target effects (site IQ) [µM],inhibition of the fluorescent signal (positive inhibitor of site IQ) ([1]; plate control in screen) [%]
CC(=O)Nc1cccc(NC(=O)C(=O)NCCc2sc(-c3ccc(C)cc3)nc2C)c1 [S1QEL1.1],70,up to 45%,strongly attenuated caspase activation,significantly improved,small but significant decrease,–,–
"O=[N+]([O-])c1ccc(Oc2ccc(S(=O)(=O)NC3CCCCC3)cc2)cc1 [CN-POBS, N-cyclohexyl-4-(4-nitrophenoxy) benzenesulfonamide]",–,–,–,–,–,> 10,–
CCCCC1CCC(C(=O)NCCS(=O)(=O)N2CCN(c3cccc(Cl)c3)CC2)CC1 (stereo not shown) [S1QEL2.2],1500,up to 45%,also did so at higher concentrations,–,–,–,–
"C=C(C)[C@H]1Cc2c(ccc3c2O[C@@H]2COc4cc(OC)c(OC)cc4[C@@H]2C3=O)O1 [Rotenone, reference compound]",–,–,–,–,–,–,> 85
